Results taken from ChEMBL document CHEMBL4145690, “Rational Design and Structure Validation of a Novel Peptide Inhibitor of the Adenomatous-Polyposis-Coli (APC)-Rho-Guanine-Nucleotide-Exchange-Factor-4 (Asef) Interaction” (J Med Chem, 2018).
*1 amine or outer side, *2 acyl side, *3 side chain or, on linkers, in order; H or OH if unused. Where a SMILES comes first, the peptide text is derived from it. [ ]: non-standard residue; d: D form. The star is where a group is joined. Ala(4-thiazolyl) = N[C@@H](Cc1cscn1)C(=O)O; Leu(4,5-dehydro) = C=C(C)C[C@H](N)C(=O)O; X1 = O=C([C@H](Cc1ccc(Br)s1)N[*:1])[*:2]; Ala(2-furyl) = N[C@@H](Cc1ccco1)C(=O)O; Ala(cHept) = N[C@@H](CC1CCCCCC1)C(=O)O; 1Nal = N[C@@H](Cc1cccc2ccccc12)C(=O)O; 2Nal = N[C@@H](Cc1ccc2ccccc2c1)C(=O)O; Ala(cPent) = N[C@@H](CC1CCCC1)C(=O)O; Met(O2) = CS(=O)(=O)CC[C@H](N)C(=O)O; Gly(octyl) = CCCCCCCC[C@H](N)C(=O)O; Gly(cPent) = N[C@H](C(=O)O)C1CCCC1; Ala(cPr) = N[C@@H](CC1CC1)C(=O)O; Met(O) = CS(=O)CC[C@H](N)C(=O)O; 2Thi = N[C@@H](Cc1cccs1)C(=O)O; 3Thi = N[C@@H](Cc1ccsc1)C(=O)O; Cha = N[C@@H](CC1CCCCC1)C(=O)O; Aic = NC1(C(=O)O)Cc2ccccc2C1; Cba = N[C@@H](CC1CCC1)C(=O)O; Chg = N[C@H](C(=O)O)C1CCCCC1; Phg = N[C@H](C(=O)O)c1ccccc1; Tle = CC(C)(C)[C@H](N)C(=O)O; Ac8c = NC1(C(=O)O)CCCCCCC1; Pra = C#CC[C@H](N)C(=O)O; Cbz = O=C(OCc1ccccc1)*

Molecular target: Adenomatous polyposis coli protein (Homo sapiens, UniProt P25054)
Assay: Binding affinity to APC protein (303 to 739 residues) (unknown origin) incubated for 60 mins followed by probe addition and measured after 60 mins by competitive fluorescence polarization assay
Method in brief: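 Peptide in DMSO preincubated with protein 60 min at room temperature with shaking; probe added, then 60 min more. Controls: blank, tracer only, complex only. IC50 from dose-response curves, mean of three independent experiments.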

Sequence of Adenomatous polyposis coli protein (P25054 whole entry, the tested form may be a part): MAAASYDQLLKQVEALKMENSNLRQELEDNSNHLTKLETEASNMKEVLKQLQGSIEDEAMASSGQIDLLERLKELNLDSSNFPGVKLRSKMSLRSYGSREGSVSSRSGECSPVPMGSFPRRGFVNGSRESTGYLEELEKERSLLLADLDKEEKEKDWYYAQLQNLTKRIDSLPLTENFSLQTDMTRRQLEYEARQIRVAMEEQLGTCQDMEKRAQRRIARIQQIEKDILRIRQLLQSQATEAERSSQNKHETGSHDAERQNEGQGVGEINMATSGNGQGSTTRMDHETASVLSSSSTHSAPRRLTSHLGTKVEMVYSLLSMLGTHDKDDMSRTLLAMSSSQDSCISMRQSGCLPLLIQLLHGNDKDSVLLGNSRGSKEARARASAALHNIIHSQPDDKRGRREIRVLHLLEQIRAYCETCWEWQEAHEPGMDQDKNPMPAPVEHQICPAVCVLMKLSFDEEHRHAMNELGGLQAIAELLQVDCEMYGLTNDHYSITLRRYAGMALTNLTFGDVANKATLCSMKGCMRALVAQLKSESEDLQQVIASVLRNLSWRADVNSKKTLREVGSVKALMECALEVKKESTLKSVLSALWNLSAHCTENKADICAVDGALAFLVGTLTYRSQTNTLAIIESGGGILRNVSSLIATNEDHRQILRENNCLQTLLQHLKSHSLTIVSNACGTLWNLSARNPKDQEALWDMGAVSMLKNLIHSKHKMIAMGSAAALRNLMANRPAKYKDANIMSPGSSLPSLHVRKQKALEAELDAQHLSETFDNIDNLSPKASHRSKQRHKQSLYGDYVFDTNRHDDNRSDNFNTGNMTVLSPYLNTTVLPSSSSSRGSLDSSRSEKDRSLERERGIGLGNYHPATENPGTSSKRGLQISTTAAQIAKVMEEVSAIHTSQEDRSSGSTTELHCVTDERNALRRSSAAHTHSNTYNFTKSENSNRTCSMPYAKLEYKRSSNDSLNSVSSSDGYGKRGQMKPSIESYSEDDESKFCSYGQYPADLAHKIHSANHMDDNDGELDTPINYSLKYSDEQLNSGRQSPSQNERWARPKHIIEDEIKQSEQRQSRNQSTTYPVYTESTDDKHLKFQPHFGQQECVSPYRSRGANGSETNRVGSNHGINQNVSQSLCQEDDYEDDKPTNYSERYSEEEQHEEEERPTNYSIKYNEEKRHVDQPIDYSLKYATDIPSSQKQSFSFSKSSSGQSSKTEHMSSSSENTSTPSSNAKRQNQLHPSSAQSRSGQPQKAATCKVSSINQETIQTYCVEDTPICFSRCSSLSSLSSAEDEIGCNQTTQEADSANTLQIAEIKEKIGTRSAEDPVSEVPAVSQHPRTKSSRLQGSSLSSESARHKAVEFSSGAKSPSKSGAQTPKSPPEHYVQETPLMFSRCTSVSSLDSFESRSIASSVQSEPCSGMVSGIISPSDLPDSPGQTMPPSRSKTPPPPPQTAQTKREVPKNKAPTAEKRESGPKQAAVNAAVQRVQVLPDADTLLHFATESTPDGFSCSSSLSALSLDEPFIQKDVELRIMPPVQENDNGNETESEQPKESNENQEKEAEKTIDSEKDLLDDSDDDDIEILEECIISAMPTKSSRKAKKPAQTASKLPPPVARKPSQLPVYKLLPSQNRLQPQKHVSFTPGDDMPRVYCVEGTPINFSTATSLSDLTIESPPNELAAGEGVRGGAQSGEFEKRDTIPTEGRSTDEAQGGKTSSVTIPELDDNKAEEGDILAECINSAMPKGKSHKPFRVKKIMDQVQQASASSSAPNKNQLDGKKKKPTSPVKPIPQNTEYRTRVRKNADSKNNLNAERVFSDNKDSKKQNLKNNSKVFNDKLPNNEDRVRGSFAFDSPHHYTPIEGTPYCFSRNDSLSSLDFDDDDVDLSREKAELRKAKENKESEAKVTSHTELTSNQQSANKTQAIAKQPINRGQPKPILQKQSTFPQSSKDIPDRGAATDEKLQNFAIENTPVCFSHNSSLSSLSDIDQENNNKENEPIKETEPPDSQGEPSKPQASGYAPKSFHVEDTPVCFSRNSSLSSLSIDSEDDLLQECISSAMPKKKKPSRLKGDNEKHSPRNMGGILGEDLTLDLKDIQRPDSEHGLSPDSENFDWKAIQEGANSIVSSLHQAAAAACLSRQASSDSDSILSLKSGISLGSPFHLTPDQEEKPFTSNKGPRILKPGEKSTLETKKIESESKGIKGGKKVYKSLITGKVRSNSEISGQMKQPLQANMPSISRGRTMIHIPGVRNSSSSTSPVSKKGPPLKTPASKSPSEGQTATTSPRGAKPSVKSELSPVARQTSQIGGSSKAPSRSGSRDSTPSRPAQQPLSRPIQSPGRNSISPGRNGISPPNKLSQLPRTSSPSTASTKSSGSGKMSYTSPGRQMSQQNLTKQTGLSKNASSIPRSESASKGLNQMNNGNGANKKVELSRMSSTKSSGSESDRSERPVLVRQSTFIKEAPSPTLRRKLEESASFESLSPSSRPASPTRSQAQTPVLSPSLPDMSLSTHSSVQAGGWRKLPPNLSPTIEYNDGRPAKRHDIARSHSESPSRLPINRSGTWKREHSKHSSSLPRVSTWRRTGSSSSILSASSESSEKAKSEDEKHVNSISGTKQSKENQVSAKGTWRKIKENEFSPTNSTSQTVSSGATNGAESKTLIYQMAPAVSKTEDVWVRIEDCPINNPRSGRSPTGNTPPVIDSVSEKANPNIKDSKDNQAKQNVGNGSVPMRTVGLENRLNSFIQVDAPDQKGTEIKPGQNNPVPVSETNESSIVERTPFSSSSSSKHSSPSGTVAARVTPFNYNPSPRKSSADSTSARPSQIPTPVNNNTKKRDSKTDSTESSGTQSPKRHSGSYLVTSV

Row | Compound | IC50
1 | CC(C)C[C@H](NC(=O)[C@H](CC(=O)O)NC(=O)[C@H](CCC(=O)O)NC(=O)CNC(=O)[C@H](C)NC(=O)OCc1ccccc1)C(=O)N[C@@H](Cc1ccc(O)cc1)C(=O)N[C@@H](CCC(=O)O)C(N)=O (Cbz-AGEDLYE-NH2) | 6.35 µM
2 | CC(C)C[C@H](NC(=O)[C@H](CC(N)=O)NC(=O)[C@H](CCC(=O)O)NC(=O)CNC(=O)[C@H](C)NC(=O)OCc1ccccc1)C(=O)N[C@@H](Cc1ccc(O)cc1)C(=O)N[C@@H](CCC(=O)O)C(N)=O (Cbz-AGENLYE-NH2) | 5.19 µM
3 | C[C@H](NC(=O)OCc1ccccc1)C(=O)NCC(=O)N[C@@H](CCC(=O)O)C(=O)N[C@@H](CO)C(=O)NCC(=O)N[C@@H](Cc1ccc(O)cc1)C(=O)N[C@@H](CCC(=O)O)C(N)=O (Cbz-AGESGYE-NH2) | 109 µM
4 | C[C@H](NC(=O)OCc1ccccc1)C(=O)NCC(=O)N[C@@H](CCC(=O)O)C(=O)N[C@@H](CO)C(=O)N[C@@H](Cc1c[nH]cn1)C(=O)N[C@@H](Cc1ccc(O)cc1)C(=O)N[C@@H](CCC(=O)O)C(N)=O (Cbz-AGESHYE-NH2) | 50.6 µM
5 | CC(C)[C@H](NC(=O)[C@H](CO)NC(=O)[C@H](CCC(=O)O)NC(=O)CNC(=O)[C@H](C)NC(=O)OCc1ccccc1)C(=O)N[C@@H](Cc1ccc(O)cc1)C(=O)N[C@@H](CCC(=O)O)C(N)=O (Cbz-AGESVYE-NH2) | 12.4 µM
6 | C[C@H](NC(=O)OCc1ccccc1)C(=O)NCC(=O)N[C@@H](CCC(=O)O)C(=O)N[C@@H](CO)C(=O)N[C@@H](Cc1c[nH]c2ccccc12)C(=O)N[C@@H](Cc1ccc(O)cc1)C(=O)N[C@@H](CCC(=O)O)C(N)=O (Cbz-AGESWYE-NH2) | 10.5 µM
7 | C[C@H](NC(=O)OCc1ccccc1)C(=O)NCC(=O)N[C@@H](CCC(=O)O)C(=O)N[C@@H](CO)C(=O)N[C@@H](Cc1ccc(O)cc1)C(=O)N[C@@H](Cc1ccc(O)cc1)C(=O)N[C@@H](CCC(=O)O)C(N)=O (Cbz-AGESYYE-NH2) | 5.07 µM
8 | C[C@H](NC(=O)OCc1ccccc1)C(=O)NCC(=O)N[C@@H](CCC(=O)O)C(=O)N[C@@H](CO)C(=O)N[C@@H](Cc1cccc2ccccc12)C(=O)N[C@@H](Cc1ccc(O)cc1)C(=O)N[C@@H](CCC(=O)O)C(N)=O (Cbz-AGES[1Nal]YE-NH2) | 10.1 µM
9 | C[C@H](NC(=O)OCc1ccccc1)C(=O)NCC(=O)N[C@@H](CCC(=O)O)C(=O)N[C@@H](CO)C(=O)N[C@@H](Cc1ccsc1)C(=O)N[C@@H](Cc1ccc(O)cc1)C(=O)N[C@@H](CCC(=O)O)C(N)=O (Cbz-AGES[3Thi]YE-NH2) | 6.86 µM
10 | C[C@H](NC(=O)OCc1ccccc1)C(=O)NCC(=O)N[C@@H](CCC(=O)O)C(=O)N[C@@H](CO)C(=O)NC1(C(=O)N[C@@H](Cc2ccc(O)cc2)C(=O)N[C@@H](CCC(=O)O)C(N)=O)CCCCCCC1 (Cbz-AGES[Ac8c]YE-NH2) | 10.3 µM
11 | C[C@H](NC(=O)OCc1ccccc1)C(=O)NCC(=O)N[C@@H](CCC(=O)O)C(=O)N[C@@H](CO)C(=O)NC1(C(=O)N[C@@H](Cc2ccc(O)cc2)C(=O)N[C@@H](CCC(=O)O)C(N)=O)Cc2ccccc2C1 (Cbz-AGES[Aic]YE-NH2) | 25.6 µM
12 | C[C@H](NC(=O)OCc1ccccc1)C(=O)NCC(=O)N[C@@H](CCC(=O)O)C(=O)N[C@@H](CO)C(=O)N[C@@H](Cc1ccco1)C(=O)N[C@@H](Cc1ccc(O)cc1)C(=O)N[C@@H](CCC(=O)O)C(N)=O (Cbz-AGES[Ala(2-furyl)]YE-NH2) | 6.95 µM
13 | C[C@H](NC(=O)OCc1ccccc1)C(=O)NCC(=O)N[C@@H](CCC(=O)O)C(=O)N[C@@H](CO)C(=O)N[C@@H](Cc1cscn1)C(=O)N[C@@H](Cc1ccc(O)cc1)C(=O)N[C@@H](CCC(=O)O)C(N)=O (Cbz-AGES[Ala(4-thiazolyl)]YE-NH2) | 16.4 µM
14 | C[C@H](NC(=O)OCc1ccccc1)C(=O)NCC(=O)N[C@@H](CCC(=O)O)C(=O)N[C@@H](CO)C(=O)N[C@@H](CCS(C)(=O)=O)C(=O)N[C@@H](Cc1ccc(O)cc1)C(=O)N[C@@H](CCC(=O)O)C(N)=O (Cbz-AGES[Met(O2)]YE-NH2) | 5.73 µM
15 | C[C@H](NC(=O)OCc1ccccc1)C(=O)NCC(=O)N[C@@H](CCC(=O)O)C(=O)N[C@@H](CO)C(=O)N[C@@H](CC[S+](C)[O-])C(=O)N[C@@H](Cc1ccc(O)cc1)C(=O)N[C@@H](CCC(=O)O)C(N)=O (stereo partly specified) (Cbz-AGES[Met(O)]YE-NH2) | 13.9 µM
16 | C#CC[C@H](NC(=O)[C@H](CO)NC(=O)[C@H](CCC(=O)O)NC(=O)CNC(=O)[C@H](C)NC(=O)OCc1ccccc1)C(=O)N[C@@H](Cc1ccc(O)cc1)C(=O)N[C@@H](CCC(=O)O)C(N)=O (Cbz-AGES[Pra]YE-NH2) | 30.8 µM
17 | C[C@H](NC(=O)OCc1ccccc1)C(=O)NCC(=O)N[C@@H](CCC(=O)O)C(=O)N[C@@H](CO)C(=O)N[C@H](C(=O)N[C@@H](Cc1ccc(O)cc1)C(=O)N[C@@H](CCC(=O)O)C(N)=O)C(C)(C)C (Cbz-AGES[Tle]YE-NH2) | 31.5 µM

Second part, the molecule after the results:

Row | IC50 | Compound
18 | 2.01 µM | CC(C)C[C@H](NC(=O)[C@@H](NC(=O)[C@H](CCC(=O)O)NC(=O)CNC(=O)[C@H](C)NC(=O)OCc1ccccc1)[C@H](C)O)C(=O)N[C@@H](Cc1ccc(O)cc1)C(=O)N[C@@H](CCC(=O)O)C(N)=O
19 | 0.57 µM | C[C@H](NC(=O)OCc1ccccc1)C(=O)NCC(=O)N[C@@H](CCC(=O)O)C(=O)N[C@@H](C)C(=O)N[C@@H](CC1CCCC1)C(=O)N[C@@H](Cc1ccc(O)cc1)C(=O)N[C@@H](CCC(=O)O)C(N)=O (Cbz-AGEA[Ala(cPent)]YE-NH2)
20 | 1.51 µM | CC(C)C[C@H](NC(=O)[C@H](CS)NC(=O)[C@H](CCC(=O)O)NC(=O)CNC(=O)[C@H](C)NC(=O)OCc1ccccc1)C(=O)N[C@@H](Cc1ccc(O)cc1)C(=O)N[C@@H](CCC(=O)O)C(N)=O (Cbz-AGECLYE-NH2)
21 | 4.36 µM | C[C@H](NC(=O)OCc1ccccc1)C(=O)NCC(=O)N[C@@H](CCC(=O)O)C(=O)N[C@@H](CO)C(=O)N[C@@H](Cc1ccccc1)C(=O)N[C@@H](Cc1ccc(O)cc1)C(=O)N[C@@H](CCC(=O)O)C(N)=O (Cbz-AGESFYE-NH2)
22 | 3.85 µM | CC[C@H](C)[C@H](NC(=O)[C@H](CO)NC(=O)[C@H](CCC(=O)O)NC(=O)CNC(=O)[C@H](C)NC(=O)OCc1ccccc1)C(=O)N[C@@H](Cc1ccc(O)cc1)C(=O)N[C@@H](CCC(=O)O)C(N)=O (Cbz-AGESIYE-NH2)
23 | 3.3 µM | CSCC[C@H](NC(=O)[C@H](CO)NC(=O)[C@H](CCC(=O)O)NC(=O)CNC(=O)[C@H](C)NC(=O)OCc1ccccc1)C(=O)N[C@@H](Cc1ccc(O)cc1)C(=O)N[C@@H](CCC(=O)O)C(N)=O (Cbz-AGESMYE-NH2)
24 | 3.96 µM | C[C@H](NC(=O)OCc1ccccc1)C(=O)NCC(=O)N[C@@H](CCC(=O)O)C(=O)N[C@@H](CO)C(=O)N[C@@H](Cc1ccc2ccccc2c1)C(=O)N[C@@H](Cc1ccc(O)cc1)C(=O)N[C@@H](CCC(=O)O)C(N)=O (Cbz-AGES[2Nal]YE-NH2)
25 | 4.01 µM | C[C@H](NC(=O)OCc1ccccc1)C(=O)NCC(=O)N[C@@H](CCC(=O)O)C(=O)N[C@@H](CO)C(=O)N[C@@H](Cc1cccs1)C(=O)N[C@@H](Cc1ccc(O)cc1)C(=O)N[C@@H](CCC(=O)O)C(N)=O (Cbz-AGES[2Thi]YE-NH2)
26 | 1.94 µM | C[C@H](NC(=O)OCc1ccccc1)C(=O)NCC(=O)N[C@@H](CCC(=O)O)C(=O)N[C@@H](CO)C(=O)N[C@@H](CC1CCCCCC1)C(=O)N[C@@H](Cc1ccc(O)cc1)C(=O)N[C@@H](CCC(=O)O)C(N)=O (Cbz-AGES[Ala(cHept)]YE-NH2)
27 | 0.62 µM | C[C@H](NC(=O)OCc1ccccc1)C(=O)NCC(=O)N[C@@H](CCC(=O)O)C(=O)N[C@@H](CO)C(=O)N[C@@H](CC1CCCC1)C(=O)N[C@@H](Cc1ccc(O)cc1)C(=O)N[C@@H](CCC(=O)O)C(N)=O (Cbz-AGES[Ala(cPent)]YE-NH2)
28 | 1.26 µM | C[C@H](NC(=O)OCc1ccccc1)C(=O)NCC(=O)N[C@@H](CCC(=O)O)C(=O)N[C@@H](CO)C(=O)N[C@@H](CC1CC1)C(=O)N[C@@H](Cc1ccc(O)cc1)C(=O)N[C@@H](CCC(=O)O)C(N)=O (Cbz-AGES[Ala(cPr)]YE-NH2)
29 | 1.53 µM | C[C@H](NC(=O)OCc1ccccc1)C(=O)NCC(=O)N[C@@H](CCC(=O)O)C(=O)N[C@@H](CO)C(=O)N[C@@H](CC1CCC1)C(=O)N[C@@H](Cc1ccc(O)cc1)C(=O)N[C@@H](CCC(=O)O)C(N)=O (Cbz-AGES[Cba]YE-NH2)
30 | 1.3 µM | C[C@H](NC(=O)OCc1ccccc1)C(=O)NCC(=O)N[C@@H](CCC(=O)O)C(=O)N[C@@H](CO)C(=O)N[C@@H](CC1CCCCC1)C(=O)N[C@@H](Cc1ccc(O)cc1)C(=O)N[C@@H](CCC(=O)O)C(N)=O (Cbz-AGES[Cha]YE-NH2)
31 | 2.95 µM | C[C@H](NC(=O)OCc1ccccc1)C(=O)NCC(=O)N[C@@H](CCC(=O)O)C(=O)N[C@@H](CO)C(=O)N[C@H](C(=O)N[C@@H](Cc1ccc(O)cc1)C(=O)N[C@@H](CCC(=O)O)C(N)=O)C1CCCCC1 (Cbz-AGES[Chg]YE-NH2)
32 | 4.07 µM | C[C@H](NC(=O)OCc1ccccc1)C(=O)NCC(=O)N[C@@H](CCC(=O)O)C(=O)N[C@@H](CO)C(=O)N[C@H](C(=O)N[C@@H](Cc1ccc(O)cc1)C(=O)N[C@@H](CCC(=O)O)C(N)=O)C1CCCC1 (Cbz-AGES[Gly(cPent)]YE-NH2)
33 | 3.02 µM | CCCCCCCC[C@H](NC(=O)[C@H](CO)NC(=O)[C@H](CCC(=O)O)NC(=O)CNC(=O)[C@H](C)NC(=O)OCc1ccccc1)C(=O)N[C@@H](Cc1ccc(O)cc1)C(=O)N[C@@H](CCC(=O)O)C(N)=O (Cbz-AGES[Gly(octyl)]YE-NH2)
34 | 3.64 µM | C=C(C)C[C@H](NC(=O)[C@H](CO)NC(=O)[C@H](CCC(=O)O)NC(=O)CNC(=O)[C@H](C)NC(=O)OCc1ccccc1)C(=O)N[C@@H](Cc1ccc(O)cc1)C(=O)N[C@@H](CCC(=O)O)C(N)=O (Cbz-AGES[Leu(4,5-dehydro)]YE-NH2)
35 | 4.29 µM | C[C@H](NC(=O)OCc1ccccc1)C(=O)NCC(=O)N[C@@H](CCC(=O)O)C(=O)N[C@@H](CO)C(=O)N[C@H](C(=O)N[C@@H](Cc1ccc(O)cc1)C(=O)N[C@@H](CCC(=O)O)C(N)=O)c1ccccc1 (Cbz-AGES[Phg]YE-NH2)
36 | 5 µM | C[C@H](NC(=O)OCc1ccccc1)C(=O)NCC(=O)N[C@@H](CCC(=O)O)C(=O)N[C@@H](CO)C(=O)N[C@@H](Cc1ccc(Br)s1)C(=O)N[C@@H](Cc1ccc(O)cc1)C(=O)N[C@@H](CCC(=O)O)C(N)=O (Cbz-AGES[X1]YE-NH2)
